Only a selection was taken, and hits are over-represented in it overall.
bCat KO growth: beta-catenin-lacking colon tumor cell growth suppression; HCT116 beta-catenin knockout viability, CellTiter-Glo, 60 h; active compounds read low; 140,000 compounds, 1.5% hits; viability, % at 10 µM; AID 818;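 active = viability at or under a set limit, the compound median less 4 SD, cut at about 6% in these data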
Lung fibro prol: blocks proliferation of human lung fibroblasts | 85,000 compounds, 1.1% hits | LL 47 human lung fibroblast viability, ATP luminescence; active compounds read low | viability, % at 10 µM | AID 719;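 active = viability at or below 50% in the single dose screen; inactive = viability above 50%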;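 note: compound exposure lasted 72 h before the ATP readout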
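Signal: luminescent ATP detection, CellTiter-Glo; assay system: LL 47 human lung fibroblasts; input: 1,150 cells/well; incubation: overnight cell rest, 72 h compound treatment at 37 °C; measure: % viability versus median cells-only luminescence; medium: IMEM growth medium with 15% fetal bovine serum; dosing: compound addition at 0.1% DMSO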
HUVEC inhibit: human endothelial cell proliferation inhibition. AID 648. viability, % at 10 µM (by protocol). 86,000 compounds, 1.1% hits. HUVEC proliferation, CellTiter-Glo luminescence, 72 h; active compounds read low;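 active = viability at or below 30%; inactive = viability above 30%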
PTEN del growth: PTEN-deleted cell growth suppression | HCT116 PTEN-null viability, CellTiter-Glo, 60 h; active compounds read low | viability, % at 10 µM | 140,000 compounds, 1.2% hits;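 active = viability at or below a set limit, 4 SD under the median of all tested compounds, cut at about 3.7% in these data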;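 note: PTEN knockout HCT116 line with beta catenin targeted HCT116 as companion control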
H69AR inhibit: blocks growth of human H69AR lung tumor cells | H69AR lung tumor viability, ATP luminescence, 72 h; active compounds read low | viability, % at 10 µM | 85,000 compounds, 6% hits;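 active = viability at or below 40%; inactive = viability above 40%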;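 note: multidrug resistant small cell line overexpressing MRP-1 efflux transporter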
A number is an active result; 0 = inactive; - = no result shown.

SMILES	bCat KO growth	Lung fibro prol	HUVEC inhibit	PTEN del growth	H69AR inhibit
Cc1ccc(NC(=O)N2CCCN(Cc3ccc(F)cc3)C2)cc1C	0	-	0	0	28
CCOc1ccc(C(=O)C(CCC(CN(C)C)C(=O)c2ccc(OCC)cc2)CN(C)C)cc1 (stereo not drawn)	1.1	-	-	1.3	-
CCOC(=O)c1c(C2CC2)csc1NC(=O)COC(=O)CCS(=O)(=O)c1ccc(C)cc1	0	-	-	0	-
COc1ccc(/C=C2\SC(=N)N(c3nccs3)C2=O)cc1OC	0	-	-	0	-
c1ccc(-c2nnc(Cn3c4ccccc4c4nc5ccccc5nc43)o2)cc1	-	0	0	-	11
Cc1sc(NC(=O)CSc2nnc(COc3ccc(Cl)cc3)n2C)c(C#N)c1C	0	0	0	0	31
O=C(CCSc1nnc(-c2ccncc2)o1)Nc1cccc2ccccc12	0	0	0	0	36.9
CCOc1cc(C2C(C#N)=C(N)OC(C)=C2C(C)=O)c(Br)c(Br)c1OC(C)C (stereo not drawn)	0	0	0	0	3.2
Cc1cc(C)c[n+](C(C)C(=O)c2ccc(-c3ccccc3)cc2)c1 (stereo not drawn)	0	-	-	0	-
CC(C)c1cc(C(=O)NNC(=S)NCc2ccco2)c(O)c(C(C)C)c1	0	-	-	0	-
CCOc1cc(C(=O)Nc2cnccn2)cc(OCC)c1OCC	0	0	0	0	24
O=C(CCSc1nnc(-c2ccncc2)o1)Nc1ccccc1	0	0	0	0	0
C/C(CCC12CC3CC(CC(C3)C1)C2)=N\NC(N)=S	0	0	0	0	13
CCCCN(CCCNC(=O)C1CCN(S(=O)(=O)CC)CC1)c1ccccc1	0	0	0	0	0
O=C(NC(=S)NCC1CCCO1)C(c1ccccc1)c1ccccc1 (stereo not drawn)	0	-	-	0	-
Cc1cc(NC(=O)Cc2ccccc2)nc2c1c(=O)oc1ccccc12	0	-	-	0	-
COc1cc(/C=C/C(=O)N2C(=O)c3cccc(N)c3C2=O)cc(OC)c1OC	4.5	-	-	0	-
CCOc1ccccc1C1C(C(=O)OC)=C(N)OC2=C1C(=O)CCC2 (stereo not drawn)	0	0	0	0	0
CN(C)C(=O)CCc1nc2sc3c(c2c(=O)[nH]1)CCCC3	0	0	0	0	0
Cc1ccc(C(=O)Nc2ccc(Cl)cn2)cc1	0	0	0	0	24.5
O=C(NCCN1CCOCC1)c1cnn2c(-c3ccccc3)cc(-c3ccccc3)nc12	0	-	-	0	-
O=c1oc2c3c4c(cc2cc1-c1nc2ccccc2[nH]1)CCCN4CCC3	-	0	0	-	1.5
Cc1ccc(/C=C2/C(=O)N=C(N)N2C)s1	0	-	-	0	-
Cc1nn(Cc2c(F)cccc2Cl)c(C)c1NC(=O)C1CC1	0	-	-	0	-
CCOC(=O)c1sc(NC(=O)CSc2n[nH]c(-c3ccncc3)n2)c(C#N)c1C	0	0	0	0	19
SMILES	bCat KO growth	Lung fibro prol	HUVEC inhibit	PTEN del growth	H69AR inhibit
CCOC(=O)c1ccc(NC(=O)CCc2nc(-c3ccccc3Cl)no2)cc1	0	0	0	0	29.3
Cc1c(NC(=O)c2nn3c(C(F)(F)F)cc(-c4ccccc4)nc3c2Cl)c(=O)n(-c2ccccc2)n1C	0	-	-	0	-
CC(=O)NC1=C(N(C)C2CCS(=O)(=O)C2)C(=O)c2ccccc2C1=O (stereo not drawn)	3.5	-	-	3.4	-
CCOC(=O)/C=C/C(=O)Nc1ccccc1-c1ccccc1NC(=O)/C=C/C(=O)OCC	3.9	-	-	2.0	-
Cc1cccc(C)c1NCc1nnc(SCC(=O)Nc2nc(-c3ccccc3)cs2)n1-c1ccccc1	0	-	-	0	-
CN(C)c1nc(-c2ccccn2)nnc1-c1ccccc1	0	13.2	11.2	0	0
N#C/C(=C\c1cn(-c2ccccc2)nc1-c1cccnc1)c1nnc2n1CCCCC2	0	0	0	0	0
COC(=O)c1ccccc1CCC(C)=O	0	0	0	0	24
CCOC(=O)NC(Nc1ccc(OC)cc1)(C(F)(F)F)C(F)(F)F	0	-	-	0	-
COC(=O)[C@@]1(Cc2ccc(OC)cc2)[C@@H]2C(=CC(=O)[C@H]2CC(=O)C(=O)N2CCCC2)CN1C(=O)c1ccccc1	1.9	-	-	2.0	-
COc1ccccc1NC(=O)COC(=O)C1CCN(/C=C/C(=O)C(F)(F)F)CC1	0	-	-	0	-
CC(C)CCn1c(Sc2nc3ccccc3o2)nc2c1c(=O)[nH]c(=O)n2C	5.4	-	-	3.4	-
COc1ccc(/C=C/C(=O)c2ccccc2O)cc1	0	-	-	0	-
COC(=O)c1cccc(N(C(=O)c2cnccn2)C(C(=O)NC2CCCCC2)c2cn(C)nc2C)c1 (stereo not drawn)	0	-	-	0	-
COc1cc(/C=N/NC(=O)c2ccc(O)cc2)ccc1Oc1ccc([N+](=O)[O-])cn1	0	-	-	0	-
Nc1nc(N2CCCCC2)nc(N2CCCCC2)n1	0	0	0	0	0
CCOc1ccc(C(=O)c2ccc(OCC)c(N)c2)cc1N	0	0	0	0	13.3
Cc1c(Cl)cccc1NC(=S)NNc1ncc(C(F)(F)F)cc1Cl	0	0	0	0	16.2
COc1ccc(N2CCN(C(c3cc(OC)ccc3OC)c3nnnn3CC3CCCO3)CC2)cc1 (stereo not drawn)	0.9	0	0	0.7	0
CN1CCN(C(=S)Nc2cc([N+](=O)[O-])ccc2Cl)CC1	0	-	-	0	-
Cc1ccc(C(=O)O/N=C(\N)c2cccnc2)cc1[N+](=O)[O-]	0	-	-	0	-
Cc1ccc(NC(=O)/C=C\C(=O)NCC(=O)O)cc1C	0	-	-	0	-
c1ccc(SCCOCCN2CCc3ccccc3C2)cc1	0	-	-	0	-
Cc1ccc2c(c1)C(c1ccc([N+](=O)[O-])cc1)=NNC(c1ccc(Br)cc1)=N2	3.5	-	-	2.5	-
CCCCCCc1cc2cc(-c3nnc(-c4cc(OC)c(OC)c(OC)c4)o3)c(=O)oc2cc1O	0	0	0	0	2.3
SMILES	bCat KO growth	Lung fibro prol	HUVEC inhibit	PTEN del growth	H69AR inhibit
O=C(Nc1cccc2c1[nH]c1ccccc12)C(F)(F)F	0	0	0	0	11
COc1ccccc1N1CCN(CC(=O)c2c(C)[nH]c3cc(C)ccc23)CC1	0	0	0	0	37.5
S=c1sc(SCCOc2ccccc2)nn1-c1ccccc1	0	-	-	0	-
Cc1cc(C)c2c(n1)nn1c(N3CCN(c4ccccc4C)CC3)cc(C)nc21	-	0	0	-	37
CCCN(CCC)CCNC(=O)C1CCN(Cc2nc(-c3ccc(Cl)cc3)oc2C)CC1	2.2	36	9.9	2.2	0
O=C(Cn1cc(C(F)(F)F)ccc1=O)Nc1cccc(S(=O)(=O)N2CCOCC2)c1	0	-	-	0	-
Cc1ccc(C(=O)CSc2nn3c(=O)c(C(C)(C)C)nnc3s2)cc1	0	0	0	0	0
CCOC(=O)c1c(C)[nH]c(C(=O)CSc2nnc(-c3cccs3)n2Cc2ccccc2)c1C	0	0	0	0	4.9
Cc1[nH]n2c(=O)c3c(nc2c1-c1ccc(Cl)cc1)CCC3	0	0	0	0	25.9
Cc1ccccc1-c1noc(-c2ccc(O)cc2)n1	0	0	0	0	15
Cc1ccnc(NC(=O)c2ccccc2NC(=O)C(C)(C)C)c1	0	-	0	0	19.7
